One test concerns Hs 683. The experiment in a line: Growth inhibition of human Hs683 cells after 72 hrs by MTT assay. It counts as functional. The following applies: Hs 683, 72 h. A digest of the protocol:
(§1)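 Cells were grown in RPMI with 10% heat-inactivated fetal bovine serum, 4 mM glutamine, 100 μg/mL gentamicin and penicillin–streptomycin (200 units/mL and […]). They were cultured with compound for 72 h, then read by MTT colorimetric assay. GI50 is the concentration cutting growth by 50% relative to untreated control.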
In general terms: Tetrazolium dyes change colour on reduction, which living cells bring about.

For a further test, the system named is SK-MEL-28. Nature of the test: Growth inhibition of human SK-MEL-28 cells after 72 hrs by MTT assay. Format: functional. The following applies: SK-MEL-28, 72 h. A digest of the protocol: as §1
For a further test, the system named is MCF7. The experiment in a line: Growth inhibition of human MCF7 cells after 72 hrs by MTT assay. Format: functional. The following applies: MCF7, 72 h. A digest of the protocol:
as §1

In a further test the test system is U373 MG. The experiment in a line: Growth inhibition of human U373 cells after 72 hrs by MTT assay. Format: functional, U-373MG ATCC. A digest of the protocol: as §1
For another test, the system named is B16-F10. Nature of the test: Growth inhibition of mouse B16F10 cells after 72 hrs by MTT assay. Format: functional. As to conditions: B16-F10, 72 h. A digest of the protocol: as §1
A further test has as its system A549. Nature of the test: Growth inhibition of human A549 cells after 72 hrs by MTT assay. Format: functional. The following applies: A549, 72 h. A digest of the protocol:
as §1

The results in this text go back to ChEMBL document CHEMBL4118029, “Marine Terpenoid Diacylguanidines: Structure, Synthesis, and Biological Evaluation of Naturally Occurring Actinofide and Synthetic Analogues” (2017).

Usually GI50 stands for the concentration at which growth is held to half of that of the control.

Structures are written as SMILES. Some results are limits rather than exact numbers.

`CC(C)=CCC/C(C)=C/C(=O)NC(=N)N`: the 50% growth inhibitory concentration (GI50) in the test with Hs 683 is 39.4 µM; with SK-MEL-28, 56.3 µM; with MCF7, 52.2 µM; with U373 MG it was 46 µM; in the test with B16-F10 it was 17.1 µM; with A549, 76.5 µM.

`CC(C)=CC(=O)NC(=N)NC(=O)C=C(C)C`: the GI50 is 60.3 µM in the test on Hs 683; above 100 µM with SK-MEL-28; 59.7 µM in the test with MCF7; 45.6 µM with U373 MG; 21.3 µM with B16-F10; 75.6 µM with A549.

On to `CC(C)=CCC/C(C)=C/CC/C(C)=C/C(=O)NC(=N)N`, for which the GI50 in the test on Hs 683 worked out at 10 µM; with SK-MEL-28, 20.1 µM; in the test on MCF7, 22 µM; in the test on U373 MG it was 21 µM; in the test on B16-F10, 9.2 µM; in the test with A549 it was 13.7 µM.

Regarding `CC(C)=CCC/C(C)=C/C(=O)NC(=N)NC(=O)C=C(C)C`, the GI50 in the test on Hs 683 worked out at 31.5 µM; in the test with SK-MEL-28, 53.4 µM; in the test on MCF7, 41.5 µM; with U373 MG, 36.2 µM; in the test on B16-F10, 25 µM; in the test on A549 it was 37.4 µM.

Regarding `CC(C)=CCC/C(C)=C/CC/C(C)=C/C(=O)NC(=N)NC(=O)/C=C(\C)CCC=C(C)C`, the 50% growth inhibitory concentration (GI50) was determined as 37.4 µM in the test on Hs 683; 57.3 µM in the test with SK-MEL-28; 51.2 µM in the test on MCF7; 35 µM with U373 MG; 18.9 µM in the test with B16-F10; 38.9 µM with A549.

In the case of `CC(C)=CC(=O)NC(=N)N`, the GI50 was above 100 µM in the test with Hs 683; above 100 µM with SK-MEL-28; above 100 µM in the test on MCF7; above 100 µM in the test with U373 MG; 92.8 µM in the test with B16-F10; above 100 µM in the test with A549.

In the case of `CC(C)=CCC/C(C)=C/CC/C(C)=C/C(=O)NC(=N)NC(=O)C=C(C)C`, the 50% growth inhibitory concentration (GI50) in the test with Hs 683 was found to be 8.3 µM; in the test on SK-MEL-28, 24.2 µM; with MCF7, 23.4 µM; in the test on U373 MG, 15.7 µM; in the test on B16-F10, 7.5 µM; with A549, 23.4 µM.

Consider `CC(C)=CCC/C(C)=C/CC/C(C)=C/C(=O)NC(=N)NC(=O)/C=C(\C)CC/C=C(\C)CCC=C(C)C`, for which the GI50 turned out to be 6.8 µM in the test on Hs 683; 42.7 µM in the test on SK-MEL-28; 30.3 µM in the test with MCF7; 9.2 µM with U373 MG; 5.7 µM in the test with B16-F10; 18.5 µM with A549.

For `COc1cc([C@@H]2c3cc4c(cc3[C@@H](O[C@@H]3O[C@@H]5CO[C@@H](C)O[C@H]5[C@H](O)[C@H]3O)[C@H]3COC(=O)[C@H]23)OCO4)cc(OC)c1O` [ETOPOSIDE], the GI50 in the test with Hs 683 was determined as 1.5 µM; in the test with SK-MEL-28, 3.2 µM; in the test on MCF7 it was 4 µM; in the test on U373 MG, 24.9 µM; in the test on A549, 1.7 µM.

`CC(C)=CCC/C(C)=C/C(=O)NC(=N)NC(=O)/C=C(\C)CCC=C(C)C`: the GI50 was determined as 32.7 µM in the test on Hs 683; 61.9 µM in the test on SK-MEL-28; 42.4 µM with MCF7; 38.9 µM in the test with U373 MG; 23.8 µM with B16-F10; 46.9 µM with A549.

For `C=C1CCCC(C)(C)[C@@H]1CC/C(C)=C/C(=O)NC(=N)NC(=O)C=C(C)C`, the concentration for 50% growth inhibition (GI50) in the test with Hs 683 is 18.1 µM; in the test with SK-MEL-28 it was 60.5 µM; in the test on MCF7, 28.1 µM; in the test with U373 MG, 28.8 µM; in the test on B16-F10 it was 9.6 µM; in the test on A549, 29.4 µM.
